Reference: ChEMBL document CHEMBL1132870, “Solid-phase parallel synthesis of azarene pyrrolidinones as factor Xa inhibitors” (Bioorg Med Chem Lett, 2000)

biological target: T1, Coagulation factor X (Oryctolagus cuniculus) (UniProt O19045); assay: Compound was tested for its inhibitory activity against Coagulation factor X at a concentration of 0.7 uM
T1 sequence (whole entry): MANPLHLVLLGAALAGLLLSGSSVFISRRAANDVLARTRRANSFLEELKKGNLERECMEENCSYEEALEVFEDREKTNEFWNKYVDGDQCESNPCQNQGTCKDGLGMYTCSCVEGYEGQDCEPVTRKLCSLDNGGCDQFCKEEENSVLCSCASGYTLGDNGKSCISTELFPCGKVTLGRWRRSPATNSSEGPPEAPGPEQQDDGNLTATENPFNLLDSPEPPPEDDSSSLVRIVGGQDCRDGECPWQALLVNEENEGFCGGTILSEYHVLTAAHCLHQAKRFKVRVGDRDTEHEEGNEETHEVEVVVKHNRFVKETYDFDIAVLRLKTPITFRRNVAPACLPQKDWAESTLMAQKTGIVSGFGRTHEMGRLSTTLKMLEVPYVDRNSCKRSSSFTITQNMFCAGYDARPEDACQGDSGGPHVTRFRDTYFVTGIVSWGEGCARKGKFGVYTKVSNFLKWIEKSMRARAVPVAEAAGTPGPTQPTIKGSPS

| SMILES | inhibition [%] |
| --- | --- |
| O=C1[C@@H](NS(=O)(=O)c2cc3ncccc3s2)CCN1CCNc1ccncc1 | 50 |

biological target: T1, Coagulation factor X (Oryctolagus cuniculus); assay: Compound was tested for its inhibitory activity against Coagulation factor X at a concentration of 0.3 uM

| SMILES | inhibition [%] |
| --- | --- |
| O=C1[C@@H](NS(=O)(=O)c2ccc(-c3ccc(Cl)s3)s2)CCN1Cc1cc2cc[nH]cc-2n1 | 53 |
| O=C1[C@@H](NS(=O)(=O)c2cc3ncccc3s2)CCN1Cc1cc2[nH]cccc-2n1 | 58 |

biological target: T1, Coagulation factor X (Oryctolagus cuniculus); assay: Compound was tested for its inhibitory activity against Coagulation factor X at a concentration of 0.4 uM

| SMILES | inhibition [%] |
| --- | --- |
| O=C1[C@@H](NS(=O)(=O)c2cc3nc(Cl)ccc3s2)CCN1CCNc1ccncc1 | 50 |

biological target: T1, Coagulation factor X (Oryctolagus cuniculus); assay: Compound was tested for its inhibitory activity against Coagulation factor X at a concentration of 0.1 uM

| SMILES | inhibition [%] |
| --- | --- |
| O=C1[C@@H](NS(=O)(=O)c2cc3ccc(Cl)nc3s2)CCN1CCNc1ccncc1 | 53 |
| O=C1[C@@H](NS(=O)(=O)c2cc3ncccc3s2)CCN1Cc1cc2cc[nH]cc-2n1 | 52 |
| O=C1[C@@H](NS(=O)(=O)c2cc3ccc(Cl)cc3s2)CCN1Cc1cc2cc[nH]cc-2n1 | 50 |
| O=C1[C@@H](NS(=O)(=O)c2ccc(-c3ccc(Cl)s3)s2)CCN1CCNc1ccncc1 | 77 |
| O=C1[C@@H](NS(=O)(=O)c2cc3ccc(Cl)cc3s2)CCN1CCNc1ccncc1 | 57 |
| O=C1[C@@H](NS(=O)(=O)c2ccc(-c3ccc(Cl)s3)s2)CCN1Cc1cc2c[nH]ccc-2n1 | 62 |

biological target: T1, Coagulation factor X (Oryctolagus cuniculus); assay: Compound was tested for its inhibitory activity against Coagulation factor X at a concentration of 0.5 uM

| SMILES | inhibition [%] |
| --- | --- |
| O=C1[C@@H](NS(=O)(=O)c2cc3nc(Cl)ccc3s2)CCN1Cc1cc2[nH]cccc-2n1 | 48 |
| O=C1[C@@H](NS(=O)(=O)c2cc3c(Cl)nccc3s2)CCN1Cc1cc2[nH]cccc-2n1 | 50 |
| O=C1[C@@H](NS(=O)(=O)c2cc3ccc(Cl)cc3s2)CCN1Cc1cc2c[nH]ccc-2n1 | 53 |
| O=C1[C@@H](NS(=O)(=O)c2cc3ccnc(Cl)c3s2)CCN1Cc1cc2cc[nH]cc-2n1 | 48 |
| Cc1c(S(=O)(=O)N[C@H]2CCN(CCNc3ccncc3)C2=O)sc2cc(Cl)ccc12 | 47 |
| O=C1[C@@H](NS(=O)(=O)c2cc3cccnc3s2)CCN1Cc1cc2cc[nH]cc-2n1 | 43 |
| O=C1[C@@H](NS(=O)(=O)c2cc3ccc(Cl)cc3s2)CCN1Cc1cc2[nH]cccc-2n1 | 64 |

biological target: T1, Coagulation factor X (Oryctolagus cuniculus); assay: Compound was tested for its inhibitory activity against Coagulation factor X at a concentration of 0.2 uM

| SMILES | inhibition [%] |
| --- | --- |
| O=C1[C@@H](NS(=O)(=O)c2cc3c(Cl)nccc3s2)CCN1Cc1cc2cc[nH]cc-2n1 | 52 |

biological target: T1, Coagulation factor X (Oryctolagus cuniculus); assay: Inhibitory activity against coagulation factor X at a concentration of 1 uM
Summary of the method: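 Triplicate screen. DMSO stocks were diluted to 1 µM final inhibitor in 0.05 M Tris, 0.15 M NaCl, 0.1% PEG-8000, pH 7.5. Incubated 30 min at rt with 1 nM fXa, then 200 µM Spectrozyme chromogenic substrate added. Initial rates read at 405 nm over 5 min in kinetic mode; % inhibition reported.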

| SMILES | inhibition [%] |
| --- | --- |
| O=C1[C@@H](NS(=O)(=O)c2cc3c(Cl)nccc3s2)CCN1CCNc1ccncc1 | 39 |
| CC(C)(C)c1ccc(S(=O)(=O)N[C@H]2CCN(Cc3cc4c[nH]ccc-4n3)C2=O)cc1 | 14 |
| CC(C)(C)c1ccc(S(=O)(=O)N[C@H]2CCN(CCNc3ccncc3)C2=O)cc1 | 14 |
| O=C1[C@@H](NS(=O)(=O)c2cc3ccc(Cl)nc3s2)CCN1Cc1cc2[nH]cccc-2n1 | 23 |
| O=C1[C@@H](NS(=O)(=O)c2cc3cccnc3s2)CCN1CCNc1ccncc1 | 23 |
| O=C1[C@@H](NS(=O)(=O)c2cc3cccnc3s2)CCN1Cc1cc2c[nH]ccc-2n1 | 18 |
| O=C1[C@@H](NS(=O)(=O)c2cc3ccc(Cl)nc3s2)CCN1Cc1cc2c[nH]ccc-2n1 | 51 |
| O=C1[C@@H](NS(=O)(=O)c2ccc(-c3ccon3)s2)CCN1Cc1cc2c[nH]ccc-2n1 | 17 |
| CC(C)(C)c1ccc(S(=O)(=O)N[C@H]2CCN(Cc3cc4[nH]cccc-4n3)C2=O)cc1 | 22 |
| O=C1[C@@H](NS(=O)(=O)c2cc3nc(Cl)ccc3s2)CCN1Cc1cc2c[nH]ccc-2n1 | 58 |
| O=C1[C@@H](NS(=O)(=O)c2cc3ccnc(Cl)c3s2)CCN1Cc1cc2[nH]cccc-2n1 | 45 |
| Cc1c(S(=O)(=O)N[C@H]2CCN(Cc3cc4[nH]cccc-4n3)C2=O)sc2ccc(Cl)cc12 | 40 |
| O=C1[C@@H](NS(=O)(=O)c2ccc(-c3ccccn3)s2)CCN1Cc1cc2[nH]cccc-2n1 | 8 |
| O=C1[C@@H](NS(=O)(=O)c2ccc(-c3ccncc3)s2)CCN1Cc1cc2[nH]cccc-2n1 | 35 |
| O=C1[C@@H](NS(=O)(=O)c2nc3cc(Cl)ccc3[nH]2)CCN1Cc1cc2cc[nH]cc-2n1 | 21 |
| O=C1[C@@H](NS(=O)(=O)c2ccc(-c3ccncc3)s2)CCN1Cc1cc2cc[nH]cc-2n1 | 50 |
| O=C1[C@@H](NS(=O)(=O)c2ccc(-c3ccc(Cl)s3)s2)CCN1Cc1cc2[nH]cccc-2n1 | 42 |
| O=C1[C@@H](NS(=O)(=O)c2ccc(-c3ccon3)s2)CCN1Cc1cc2cc[nH]cc-2n1 | 49 |

| SMILES | inhibition [%] |
| --- | --- |
| CC(C)(C)c1ccc(S(=O)(=O)N[C@H]2CCN(Cc3cc4cc[nH]cc-4n3)C2=O)cc1 | 57 |
| O=C1[C@@H](NS(=O)(=O)c2ccc(-c3ccncc3)s2)CCN1Cc1cc2c[nH]ccc-2n1 | 21 |
| O=C1[C@@H](NS(=O)(=O)c2ccc(-c3ccccn3)s2)CCN1Cc1cc2cc[nH]cc-2n1 | 17 |
| O=C1[C@@H](NS(=O)(=O)c2cc3c(Cl)nccc3s2)CCN1Cc1cc2c[nH]ccc-2n1 | 35 |
| O=C1[C@@H](NS(=O)(=O)c2ccc(-c3ccncc3)s2)CCN1CCNc1ccncc1 | 41 |
| O=C1[C@@H](NS(=O)(=O)c2ccc(-c3ccon3)s2)CCN1CCNc1ccncc1 | 22 |
| O=C1[C@@H](NS(=O)(=O)c2ccc(-c3ccccn3)s2)CCN1CCNc1ccncc1 | 18 |
| O=C1[C@@H](NS(=O)(=O)c2ccc(-c3ccon3)s2)CCN1Cc1cc2[nH]cccc-2n1 | 31 |
| O=C1[C@@H](NS(=O)(=O)c2cc3ccc(Cl)nc3s2)CCN1Cc1cc2cc[nH]cc-2n1 | 50 |
| O=C1[C@@H](NS(=O)(=O)c2cc3ncccc3s2)CCN1Cc1cc2c[nH]ccc-2n1 | 61 |
| O=C1[C@@H](NS(=O)(=O)c2nc3cc(Cl)ccc3[nH]2)CCN1CCNc1ccncc1 | 29 |
| O=C1[C@@H](NS(=O)(=O)c2nc3cc(Cl)ccc3[nH]2)CCN1Cc1cc2[nH]cccc-2n1 | 14 |
| O=C1[C@@H](NS(=O)(=O)c2cc3ccnc(Cl)c3s2)CCN1Cc1cc2c[nH]ccc-2n1 | 25 |
| O=C1[C@@H](NS(=O)(=O)c2cc3ccnc(Cl)c3s2)CCN1CCNc1ccncc1 | 23 |
| Cc1c(S(=O)(=O)N[C@H]2CCN(Cc3cc4c[nH]ccc-4n3)C2=O)sc2ccc(Cl)cc12 | 37 |
| O=C1[C@@H](NS(=O)(=O)c2ccc(-c3ccccn3)s2)CCN1Cc1cc2c[nH]ccc-2n1 | 11 |
| O=C1[C@@H](NS(=O)(=O)c2cc3cccnc3s2)CCN1Cc1cc2[nH]cccc-2n1 | 44 |
| O=C1[C@@H](NS(=O)(=O)c2nc3cc(Cl)ccc3[nH]2)CCN1Cc1cc2c[nH]ccc-2n1 | 31 |
